# High-throughput results from PubChem.
# Hits are enriched below; roughly 4.8% of the tested compounds scored in any of these assays.
# Mdm2-MdmX inh – inhibitors of human Mdm2-MdmX association, primary screen, cell-based, luminescence, split luciferase, SaOS-2, uHTS | Protein Mdm4 (Homo sapiens) + E3 ubiquitin-protein ligase Mdm2 (Homo sapiens), … | SaOS-2 split-luciferase Mdm2/MdmX complementation | inhibition, % at 8 µM | hit rate 3% among 330,000 | AID 485346, 2010;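 active means inhibition of at least 50% at 8 µM in the primary screen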
# Target sequence (O15151 whole entry, looked up): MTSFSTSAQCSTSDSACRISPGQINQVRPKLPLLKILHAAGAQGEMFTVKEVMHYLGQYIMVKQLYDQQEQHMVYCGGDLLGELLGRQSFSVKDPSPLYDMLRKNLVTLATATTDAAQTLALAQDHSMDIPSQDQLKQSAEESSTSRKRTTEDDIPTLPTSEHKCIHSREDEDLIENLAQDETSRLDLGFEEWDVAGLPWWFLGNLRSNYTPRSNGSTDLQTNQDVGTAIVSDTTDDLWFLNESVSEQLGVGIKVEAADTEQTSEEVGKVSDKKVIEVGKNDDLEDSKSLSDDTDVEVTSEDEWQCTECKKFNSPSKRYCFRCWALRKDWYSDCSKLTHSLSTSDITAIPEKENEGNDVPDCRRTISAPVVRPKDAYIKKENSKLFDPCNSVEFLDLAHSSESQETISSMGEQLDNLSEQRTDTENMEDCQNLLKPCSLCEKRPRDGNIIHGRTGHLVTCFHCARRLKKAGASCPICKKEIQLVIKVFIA
# Target sequence (Q00987 whole entry, looked up): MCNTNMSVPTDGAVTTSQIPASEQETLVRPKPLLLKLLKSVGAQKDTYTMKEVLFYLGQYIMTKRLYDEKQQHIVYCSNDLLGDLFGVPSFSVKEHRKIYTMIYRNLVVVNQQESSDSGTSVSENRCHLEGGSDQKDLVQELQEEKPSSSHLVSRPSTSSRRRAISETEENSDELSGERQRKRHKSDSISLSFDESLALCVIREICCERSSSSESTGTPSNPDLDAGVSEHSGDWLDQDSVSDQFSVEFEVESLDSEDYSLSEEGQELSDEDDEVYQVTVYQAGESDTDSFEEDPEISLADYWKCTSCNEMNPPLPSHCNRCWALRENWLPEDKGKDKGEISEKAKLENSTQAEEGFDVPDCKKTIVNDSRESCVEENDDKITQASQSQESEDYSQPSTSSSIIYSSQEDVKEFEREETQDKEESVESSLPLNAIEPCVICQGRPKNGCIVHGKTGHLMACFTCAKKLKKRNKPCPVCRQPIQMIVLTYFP
# CHOP UPR activ – activators of apoptotic CHOP UPR arm, primary screen, cell-based, CHO-CHOP luciferase reporter, luminescence, uHTS | UPR activation; percent of tunicamycin response over DMSO baseline | activation, % at 10 µM | hit rate 0.34% among 330,000;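 active means at 10 µM dose, activation of 40% or more, normalized to positive control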;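 further: 100% = tunicamycin at 10 µg/mL and 0% = DMSO alone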
#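 Test system: CHO CHOP reporter cells. Input: 500 CHO-CHOP cells per well. Medium: F12 with 10% FBS. Technique: luciferase luminescence. Measure: percent activation relative to tunicamycin control. Dosing: 10 µM compound, 0.5% DMSO. Timing: 16-18 h cell attachment, then 6 h compound exposure, 37 °C.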
# XBP1 UPR activ – activators of adaptive XBP1 UPR arm, primary screen, cell-based, CHO-XBP1 luciferase reporter, luminescence, uHTS; AID 463104, 2010; hit rate 0.33% among 330,000; activation, % at 20 µM; IRE1-XBP1 UPR activation; percent of tunicamycin response, DMSO as zero;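 active means versus positive control, 20 µM dose yields 30% or more activation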;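 further: 100% = tunicamycin at 10 µg/mL and 0% = DMSO only wells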
#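 Material: CHO-XBP1 cells stably carrying IRE1-XBP1-driven luciferase reporter / Amount: 1000 cells per well / Compound: 20 µM, 1% DMSO / Times: 6 h treatment, 37 °C / Detection: luciferase luminescence / Measure: % activation of reporter signal versus tunicamycin and DMSO controls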
# SKKanGAS inh – S. pyogenes SKKanGAS growth inhibitors in kanamycin, primary screen, streptokinase expression inhibitor project, SKKanGAS strain, BacTiter-Glo luminescence | 6 h | inhibition, % at 7.5 µM | hit rate 1.3% among 300,000 | AID 1662, 2009;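 active means mean replicate score, as percent of positive control median, at least 50; inconclusive means mean below 50 but one replicate at or above 50; inactive means mean and every replicate below 50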;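 further: strain carries kanamycin resistance gene driven by streptokinase promoter and grows in 40 µg/ml kanamycin; loss of luminescence reflects streptokinase promoter inhibition or plain growth inhibition; 0% = median of DMSO wells and 100% = positive control at its reference dose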
# Beta apoptosis – inhibitors of cytokine-induced beta cell apoptosis, primary screen, luminescence. protection from apoptosis, % (no concentration beside the values). INS-1E cytokine-induced death, ATP luminescence, 48 h; percent of positive-control rescue, neutral wells zero. AID 435005, 2010. hit rate 0.8% among 300,000;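 active means Every replicate reaches about 75%, or at least half do and their mean reaches it too, limit read from the data; inconclusive means At least half of replicates reach the limit but their mean does not; inactive means Under half of replicates reach the limit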;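 further: 0% = cytokine-treated negative control wells and 100% = positive control rescue; higher means more ATP so stronger rescue from cytokine killing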
# CSC inhib – cancer stem cell viability inhibitors, primary screen, luminescence | cancer stem cell-like cells viability | inhibition, % at 7.5 µM | hit rate 1.1% among 300,000 | AID 2717, 2010; in the data active means inhibition above about 75%; inconclusive means no clear call, values can overlap the other calls; tested in HMLE shEcad cells
# Mdm2 MdmX conf – Mdm2-MdmX complex disruptors, retested hits, confirmation, luminescence, single concentration; shares compounds with Mdm2-MdmX inh; Mdm2-MdmX binding, luminescent assay; inhibition, % at 8 µM; hit rate 55% among 10,000; AID 489028, 2010; in the data active means inhibition above about 40%
# Full FLuc ctr – full-length luciferase signal inhibition, confirmation, counter-screen for Mdm2/MdmX interaction inhibitor project, cell-based, single concentration, SaOS-2; shares compounds with Mdm2-MdmX inh; SaOS-2 full-length luciferase counterscreen, luminescence; inhibition, % at 8 µM; hit rate 77% among 6,200;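 active means mean inhibition at 8 µM reaching about 37%, which flags the compound as non-specific, limit read from the data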;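 further: p53-null SaOS-2 cells with luciferase driven by a doxycycline-inducible promoter; compound on cells about two nights before reading with doxycycline added after day one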
# * marks the source's active call; other numbers are inactive results; ? = inconclusive; . = no result given.
SMILES,Mdm2-MdmX inh,CHOP UPR activ,XBP1 UPR activ,SKKanGAS inh,Beta apoptosis,CSC inhib,Mdm2 MdmX conf,Full FLuc ctr
CN(CC(=O)Nc1ccc(N2CCOCC2)cc1)C(=O)CCc1cc(C(C)(C)C)c(O)c(C(C)(C)C)c1,13,4,-1,6,7,5,.,.
c1ccc(Cn2c(CNc3nc4ccccc4n3CCN3CCCCC3)nc3ccccc32)cc1,57*,5,-4,5,0,17,15,.
COc1cccc(-c2ccc3ncnc(NCc4ccc5c(c4)OCO5)c3c2)c1,74*,-4,2,.,-27,.,76*,53*
O=C(Nc1cccc(S(=O)(=O)NCc2ccco2)c1)c1cc(-c2ccccc2)nc2ccccc12,52*,2,2,36,-2,39,25,.
O=C(COC(=O)Cn1nnc2ccccc21)NC1CCCC1,7,2,0,-3,-9,-9,.,.
COc1ccc(OC)c(NC(=O)CSc2nnc(-c3ccncc3)s2)c1,4,-1,-4,21,.,-1,.,.
O=C1C(=O)N(c2nccs2)C(c2ccccc2F)/C1=C(\O)c1ccc2c(c1)OCCO2 (stereo unspecified),71*,20,0,21,-7,24,68*,37*
N/C(=N\OC(=O)c1ccc2ccccc2c1)c1ccncc1,-125,3,3,-17,-7,-1,.,.
Cc1[nH]c2ccccc2c1/C=N/NC(=O)c1cc(-c2ccncc2)nc2ccccc12,59*,-1,-1,6,11,-3,69*,52*
COc1ccc(CN2CCC(C(=O)Nc3ccc(Oc4cccnc4)cc3)CC2)c(C)c1C,74*,3,-4,23,-6,44,34,53*
COc1ccccc1N=C(C)C1=C(O)CC(c2ccccc2)CC1=O (stereo unspecified),61*,2,8,-2,28,41,55*,79*
CC(C)CN1CC(COCc2ccccc2)Oc2ccccc2S1(=O)=O (stereo unspecified),-7,3,3,.,.,.,.,.
Cn1ccnc1CN1CCCCC1C(=O)Nc1ccc(Oc2cccnc2)cc1 (stereo unspecified),51*,0,-6,-11,.,6,74*,65*
COc1ccccc1C(=O)NCCC(=O)N1CCN(S(=O)(=O)c2ccccc2C(F)(F)F)CC1,20,2,1,.,.,.,.,.
CCOc1ccccc1NS(=O)(=O)c1ccc2c(c1)N(C)CCO2,26,0,-2,-1,1,0,.,.
Nc1ccc(-c2cnc(-c3ccc(N)cc3)nc2)cc1,-55,-4,-2,3,4,31,.,.
Cc1ccc(S(=O)(=O)N(CC(=O)N/N=C/c2cccc(Cl)c2)c2cccc3cccnc23)cc1,66*,3,24,-3,41,-7,23,.
N/C(=N\OC(=O)COc1cc(Cl)c(Cl)cc1Cl)c1ccccn1,-181,4,0,-6,-1,2,.,.
Cc1c(C#N)c(N)nc2c3c(sc12)NC(=O)CC3c1ccc(Cl)cc1 (stereo unspecified),92*,4,8,-9,0,-15,24,.
O=C1CC(c2cccnc2)c2cc3c(cc2N1)OCO3 (stereo unspecified),-22,-1,-2,2,-1,-15,.,.
O=C(CCl)NCCCCCCCCCNC(=O)CCl,64*,2,-2,-1,10,10,42*,40*
Cc1cc(NC(=O)c2c(F)cccc2Cl)n(-c2nc3ccccc3[nH]2)n1,68*,-2,0,118*,33,-11,32,.
Cc1cccc(Nc2nc(N)nc(CCl)n2)c1C,100*,34,2,-1,7,-2,100*,60*
COc1cccc(/C=C/C(=O)OCC(=O)NC2CC2)c1OC,36,0,2,.,1,-10,.,.
O=C(COC(=O)c1cnccn1)NCCc1ccc(Cl)cc1,17,2,2,.,.,.,.,.
SMILES,Mdm2-MdmX inh,CHOP UPR activ,XBP1 UPR activ,SKKanGAS inh,Beta apoptosis,CSC inhib,Mdm2 MdmX conf,Full FLuc ctr
Cc1nc(SCc2nc3c([N+](=O)[O-])cccc3[nH]2)c2oc3ccccc3c2n1,58*,3,11,.,-7,.,14,.
O=C1COc2ccc(S(=O)(=O)N3CCCC3)cc2N1,10,-1,1,0,0,-5,.,.
CN(C)CCNC(=O)/C(=C/c1ccc(-c2cccc(Cl)c2)o1)NC(=O)c1ccccc1,91*,0,1,-1,16,3,61*,45*
Cc1cc(C)c(C)c(S(=O)(=O)NCc2ccc(C(=O)N3CCN(C)CC3)cc2)c1C,6,-2,-4,3,.,31,.,.
C[C@@]12C(=O)Nc3cc(Cl)ccc3C(=O)N1[C@H]1c3cc(Cl)ccc3OC[C@@H]1[C@@H]2c1ccccc1,61*,0,6,.,-3,.,26,.
COc1cccc(/C=C2/Sc3ccc(C(=O)NCCN4CCCCCC4)cc3NC2=O)c1,98*,6,9,12,.,-16,30,.
COc1ccc(/C=C2\SC(N)=NC2=O)cc1,17,5,-5,1,.,.,.,.
O=C(CN1C(=O)S/C(=C\C=C\c2ccccc2)C1=O)Nc1cccc(O)c1,99*,6,2,8,23,93*,-3,.
COc1cc(Cl)c(C)cc1NC(=O)CN(C)C1CCS(=O)(=O)C1 (stereo unspecified),1,-1,1,.,-6,-2,.,.
COc1ccc(C(C[N+](=O)[O-])c2c(C)cc3ccccn23)cc1 (stereo unspecified),34,0,-3,-1,2,-1,.,.
Cc1ccc(Cn2c(=N)c(C(=O)NC3CCCC3)cc3c(=O)n4ccccc4nc32)cc1,50*,0,-4,-6,0,-2,4,.
COc1ccc(OC)c(-c2nnc3n2N=C(c2ccc(OC)c(OC4CCOC4)c2)CS3)c1 (stereo unspecified),68*,0,28,.,19,44,63*,93*
